Reference: article PMC7174984 (Bioconjugate chemistry, 2020)
Where two headings read alike, the source gives them in different places. Values belong to the molecule of their own block, whether it stands above or below them.

Columns and labels:
MDA-MB-231 cells [1] = assay: Cellular uptake of dyes, blocking experiment; assay type: cell-based, Human; settings: for effect of BSP on cellular uptake in SFM: 250 μM BSP; for effect of BSA added to SFM on cellular uptake: BSA only in the media, FACS; for effect of serum on cellular uptake: media with 10% FBS versus serum free media
How it was run: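 MDA-MB-231 cells (50,000) seeded in serum medium overnight, then starved 4 h in serum-free medium. Groups: no serum (reference), 10% FBS, and 250 μM BSP preblock for 5 min with or without serum. Test compound added for 30 min, then washed. Read by confocal (670 nm excitation) or by FACS after enzyme-free detachment (633 nm excitation, 750/45 emission). Separate arms used DMOG 24 h beforehand for hypoxia, or BSA alone in medium.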

HSA [2] = biological target: T1, HSA (Homo sapiens, UniProt P02768); assay: UV-vis/fluorescence spectroscopy of dye interaction with albumin; assay type: binding; settings: for formation of noncovalent adduct with albumin: UV absorbance maximum shift on mixing with HSA or serum
T1 sequence (P02768 25-609): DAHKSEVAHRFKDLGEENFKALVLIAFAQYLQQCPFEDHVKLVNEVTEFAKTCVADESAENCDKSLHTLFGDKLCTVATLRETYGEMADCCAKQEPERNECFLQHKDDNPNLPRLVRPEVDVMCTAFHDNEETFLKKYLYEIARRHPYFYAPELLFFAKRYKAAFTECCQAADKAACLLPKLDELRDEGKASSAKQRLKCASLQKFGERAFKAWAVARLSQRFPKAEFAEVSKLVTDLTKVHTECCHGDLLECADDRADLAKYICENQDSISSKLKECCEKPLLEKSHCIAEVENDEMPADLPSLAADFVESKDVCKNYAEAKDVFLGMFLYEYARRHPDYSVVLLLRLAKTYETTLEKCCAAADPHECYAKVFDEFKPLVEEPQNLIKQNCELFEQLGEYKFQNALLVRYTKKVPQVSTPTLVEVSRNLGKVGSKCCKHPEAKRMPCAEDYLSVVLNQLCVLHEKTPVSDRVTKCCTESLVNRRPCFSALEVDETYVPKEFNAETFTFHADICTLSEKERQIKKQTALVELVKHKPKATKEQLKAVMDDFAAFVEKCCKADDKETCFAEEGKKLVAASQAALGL

albumin = settings: cited from earlier work
HepG2 cells = assay: Cellular uptake of dyes into HepG2 liver cancer cells; assay type: cell-based; settings: compared with MDA-MB-231 data
How it was run: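 HepG2 cells kept in DMEM with 10% FBS at 37 °C and 5% CO₂, passaged at 70% confluency. Live-cell dye uptake imaged by confocal microscopy with a 20×/0.75 water objective; NIR excitation at 670 nm, detection at 716−789 nm.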

MDA-MB-231 cells [3] = assay: BSA-FITC and dye colocalization by confocal microscopy; assay type: cell-based, Human
How it was run: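 50,000 MDA-MB-231 cells (grown in DMEM/10% FBS, 37 °C, 5% CO₂) incubated with test dye (10 μM) and equimolar BSA-FITC, either mixed just before use, preincubated 24 h, or added with BSA-FITC whose Cys34 was blocked by 24 h 6-maleimidohexanoic acid pretreatment. Cells then washed twice with PBS and imaged confocally (NIR: 670 nm excitation, 716−789 nm; FITC: 490 nm excitation, 500−589 nm). Pearson coefficient computed.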

[4] = Pharmacokinetics, clearance and urinary excretion; assay type: in vivo, CD-1 mice; settings: 25 nmol iv
How it was run: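 Healthy CD-1 mice (25 g) dosed iv with 25 nmol test compound in saline with 10% BSA. Blood taken at 0, 10, 30, 60, 120, 180, 240 and 300 min, spun 3000 rpm for 20 min; plasma fluorescence read by NIR imaging. For excretion, male mice had the penis ligated before dosing and were killed at 4 h; urine fluorescence read by spectrophotometer.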

OATP1B3 [5] = settings: ARCePE prostate cancer xenograft; cited from earlier work
[6] = Biodistribution in resected tumors and organs at 48 h post-injection; assay type: in vivo, C57Bl/6 mice; settings: 25 nmol iv, tumors and organs resected 48 h post-injection
How it was run: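 Tumor-bearing C57Bl/6 mice (subcutaneous E0771) anesthetized with ketamine (100 mg/kg) and xylazine (10 mg/kg), abdomen opened by midline incision; 25 nmol test compound in 10% BSA given iv. Imaged at 48 h with intraoperative NIR system (760 nm excitation, 4 mW/cm²; 800 nm emission). ROI signal/background ratio over organs or tumor; at least 3 animals; one-way ANOVA with Tukey test; mean ± s.d.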

OATP1B3 [7] = settings: PC-3 prostate cancer xenograft; cited from earlier work
[8] = test system: subcutaneous triple negative breast tumors (E0771); assay type: in vivo, C57Bl/6 mice; settings: 25 nmol iv
How it was run: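 Female C57Bl/6 mice, 6 wk old (20−30 g), inoculated subcutaneously in left flank with 5 × 10⁶ E0771 cells in PBS. 25 nmol test compound in 10% BSA given iv; NIR imaging (760 nm excitation, 4 mW/cm²) at 0.5, 1, 2, 4, 24 and 48 h. TBR = tumor fluorescence over nearby healthy tissue; at least 3 animals per time point; mean ± s.d.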

HSA [9] = biological target: T1, HSA; settings: absorption maxima red-shifted in presence of albumin; cited from earlier work

formation of noncovalent adduct with albumin (HSA [2]): appear to form noncovalent adducts
SMILES: CC1(C)C(=CC=C2CCCC(C=CC3=[N+](CCCCS(=O)(=O)[O-])c4ccccc4C3(C)C)=C2Cl)N(CCCCS(=O)(=O)[O-])c2ccccc21.[Na+] [2-Cl]
effect of BSP on cellular uptake in SFM (MDA-MB-231 cells [1]; serum free media): suppressed | effect of BSA added to SFM on cellular uptake (MDA-MB-231 cells [1]): suppressed | effect of serum on cellular uptake (MDA-MB-231 cells [1]): suppressed

SMILES: O=C1OC(c2ccc(O)c(S(=O)(=O)O)c2)(c2ccc(O)c(S(=O)(=O)O)c2)c2c(Br)c(Br)c(Br)c(Br)c21 [BSP, Bromosulfophthalein]
fraction bound to albumin (albumin; after iv injection): more than 99% | unbound BSP (albumin; equimolar concentrations of BSP and albumin): less than 0.1%

urinary excretion ([4]; CD-1 mice): Insignificant urinary excretion | blood plasma (fluorescence) elimination half-life ([4]; healthy CD-1 mice, plasma fluorescence up to 5 h): 3.253 h | persistence in body at 48 h (biodistribution) [6]: persisted | formation of noncovalent adduct with albumin (HSA [2]): form a non-covalent adduct with albumin | displacement of dye from albumin by BSP (HSA [2]; up to 50 equiv BSP, either order of addition): not displaced from albumin by BSP
SMILES: CC1(C)C(/C=C/C2=C(Cl)C(=C/C=C3\N(CCCCCC(=O)O)c4ccccc4C3(C)C)/CCC2)=[N+](CCCCCC(=O)O)c2ccccc21 [1-Cl]
uptake into HepG2 cells, trend (HepG2 cells): followed the same trends | Pearson coefficient of colocalization (MDA-MB-231 cells [3]; 1-Cl preincubated with Cys34-blocked BSA-FITC): 0.56 | Pearson coefficient of colocalization with BSA-FITC (MDA-MB-231 cells [3]; dye 10 μM and ~1 equiv BSA-FITC, noncovalent adduct): 0.65 | effect of BSA added to SFM on cellular uptake (MDA-MB-231 cells [1]): almost identical to those in serum | effect of serum on cellular uptake (MDA-MB-231 cells [1]): suppressed | decrease of uptake by BSP (MDA-MB-231 cells [1]; serum free media, 250 μM BSP preblock, dye 20 μM, FACS quantitation): 40−50% | reduction of tumor uptake on OATP1B3 knockdown (OATP1B3 [5]): ~ 25% | reduction of tumor uptake on OATP1B3 knockdown (OATP1B3 [7]): approximately 40% | time post-injection at which high contrast was observed [8]: 48 h | maximum TBR ([8]; 48 h post-injection): 3.5 | tumor accumulation and persistence ([8]; up to 48 h): high tumor accumulation and prolonged retention

formation of noncovalent adduct with albumin (HSA [2]): appear to form noncovalent adducts
SMILES: CC1(C)C(/C=C/C=C/C=C/C=C2\N(CCCCS(=O)(=O)[O-])c3ccc4ccccc4c3C2(C)C)=[N+](CCCCS(=O)(=O)[O-])c2ccc3ccccc3c21.[Na+] [ICG]
effect of BSP on cellular uptake in SFM (MDA-MB-231 cells [1]; serum free media): suppressed | effect of BSA added to SFM on cellular uptake (MDA-MB-231 cells [1]): suppressed | effect of serum on cellular uptake (MDA-MB-231 cells [1]): suppressed

SMILES: CCCN1C(=CC=C2CCCC(C=CC3=[N+](CCC)c4ccccc4C3(C)C)=C2Cl)C(C)(C)c2ccccc21.[I-] [4-Cl]
formation of noncovalent adduct with albumin (HSA [9]): implying noncovalent complexation
